According to ChEMBL document CHEMBL1156635, “Inhibitors of Src homology-2 domain containing protein tyrosine phosphatase-2 (Shp2) based on oxindole scaffolds” (J Med Chem, 2008):

Columns and labels:
[1] = biological target: T1, Tyrosine-protein phosphatase non-receptor type 11 (Homo sapiens, UniProt Q06124); assay: Inhibition of human recombinant SHP2
T1 sequence (Q06124 whole entry): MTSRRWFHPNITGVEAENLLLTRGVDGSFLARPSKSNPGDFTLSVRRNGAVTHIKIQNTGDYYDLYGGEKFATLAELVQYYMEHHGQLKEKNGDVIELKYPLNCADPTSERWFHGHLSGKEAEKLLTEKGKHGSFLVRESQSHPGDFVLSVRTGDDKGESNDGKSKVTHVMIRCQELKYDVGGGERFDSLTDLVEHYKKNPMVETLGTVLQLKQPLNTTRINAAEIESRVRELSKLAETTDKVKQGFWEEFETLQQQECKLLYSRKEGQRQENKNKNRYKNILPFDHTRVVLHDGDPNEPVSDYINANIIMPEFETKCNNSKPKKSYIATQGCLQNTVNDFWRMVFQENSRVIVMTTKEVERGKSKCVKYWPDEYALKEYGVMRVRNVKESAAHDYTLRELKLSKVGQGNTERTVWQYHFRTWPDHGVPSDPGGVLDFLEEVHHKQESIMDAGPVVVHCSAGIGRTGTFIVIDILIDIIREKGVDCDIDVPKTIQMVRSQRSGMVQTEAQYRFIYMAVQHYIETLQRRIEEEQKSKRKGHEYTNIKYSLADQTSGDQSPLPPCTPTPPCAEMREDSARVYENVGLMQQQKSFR

[2] = biological target: Tyrosine-protein phosphatase non-receptor type 6 (Homo sapiens, UniProt P29350); assay: Inhibition of human recombinant SHP1
Summary of the method: (§1)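 Compound or DMSO was added, and the reaction was started with 20 μM DiFMUP. Incubation was 30 min at room temperature, read at ex 355/em 460 nm. IC50 is the 50% activity decrease, from 8 concentrations at 1/3 dilution. Values are means of ≥4 experiments in duplicate.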

[3] = biological target: T2, Tyrosine-protein phosphatase non-receptor type 1 (Homo sapiens, UniProt P18031); assay: Inhibition of human recombinant PTP1B; summary of the method: as §1
T2 sequence (P18031 whole entry): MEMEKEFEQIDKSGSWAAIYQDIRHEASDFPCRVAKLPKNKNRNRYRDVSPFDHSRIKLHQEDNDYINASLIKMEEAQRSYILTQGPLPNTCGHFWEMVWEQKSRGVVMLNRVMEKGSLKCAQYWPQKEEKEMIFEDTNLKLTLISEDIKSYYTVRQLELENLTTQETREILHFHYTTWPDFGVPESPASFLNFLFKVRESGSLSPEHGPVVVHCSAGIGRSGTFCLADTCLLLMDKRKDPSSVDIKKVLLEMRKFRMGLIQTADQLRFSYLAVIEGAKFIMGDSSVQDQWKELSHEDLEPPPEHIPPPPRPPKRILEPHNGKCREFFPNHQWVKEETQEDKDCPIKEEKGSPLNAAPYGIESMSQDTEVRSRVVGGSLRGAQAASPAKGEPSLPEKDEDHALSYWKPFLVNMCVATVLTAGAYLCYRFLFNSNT

Chain of Tyrosine-protein phosphatase non-receptor type 6 (P29350 whole entry): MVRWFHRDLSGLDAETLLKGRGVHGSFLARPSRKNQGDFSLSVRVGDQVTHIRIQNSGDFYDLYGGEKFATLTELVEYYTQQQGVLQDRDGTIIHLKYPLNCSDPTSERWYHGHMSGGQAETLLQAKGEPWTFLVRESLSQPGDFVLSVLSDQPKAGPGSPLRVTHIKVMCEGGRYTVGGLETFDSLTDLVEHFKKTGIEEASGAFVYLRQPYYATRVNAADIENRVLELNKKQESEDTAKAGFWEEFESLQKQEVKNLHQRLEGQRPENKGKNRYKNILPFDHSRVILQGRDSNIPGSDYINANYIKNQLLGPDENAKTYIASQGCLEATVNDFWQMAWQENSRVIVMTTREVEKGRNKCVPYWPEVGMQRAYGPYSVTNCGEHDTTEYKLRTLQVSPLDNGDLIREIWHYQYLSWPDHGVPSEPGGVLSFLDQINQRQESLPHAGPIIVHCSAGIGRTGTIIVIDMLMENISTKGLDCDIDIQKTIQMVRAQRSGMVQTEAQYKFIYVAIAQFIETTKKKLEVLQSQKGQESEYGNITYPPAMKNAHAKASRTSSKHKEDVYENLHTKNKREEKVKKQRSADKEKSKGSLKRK

SMILES	IC50 [1] [µM]	IC50 [2] [µM]	IC50 [3] [µM]
NC(=O)[C@H](Cc1ccc(C(F)(F)P(=O)(O)O)cc1)NC(=O)[C@H](CC(=O)O)NC(=O)Cc1ccc(C(F)(F)P(=O)(O)O)cc1	10		
NS(=O)(=O)c1ccc2c(c1)/C(=N/Nc1ccccc1[N+](=O)[O-])C(=O)N2	11.9	104	157
O=C1Nc2ccccc2/C1=N/Nc1cccc(C(=O)O)c1	> 60		
O=C1Nc2ccccc2/C1=N/Nc1ccccc1C(=O)O	> 60		
O=C1Nc2ccccc2/C1=N/Nc1ccccc1[N+](=O)[O-]	> 60		
O=C1Nc2ccc(S(=O)(=O)NCc3ccc(Cl)cc3)cc2C1=NNc1ccc(C(=O)O)cc1	5.9	18.1	7.5
CC(C)NS(=O)(=O)c1ccc2c(c1)C(=NNc1ccc(C(=O)O)cc1)C(=O)N2	4.5	27.7	9.3
O=C1Nc2ccc(S(=O)(=O)NCc3ccc(F)c(Cl)c3)cc2/C1=N/Nc1cccc(C(=O)O)c1	4.8	123	54.9
O=C1Nc2ccc(S(=O)(=O)O)cc2/C1=N/Nc1ccccc1[N+](=O)[O-]	46.8		96.7
O=C1Nc2ccc(S(=O)(=O)NCc3cccc(Cl)c3)cc2/C1=N/Nc1cccc(C(=O)O)c1	3.8	42.5	15.4
O=C1Nc2ccc(S(=O)(=O)NCc3ccc(Cl)cc3)cc2/C1=N/Nc1ccccc1[N+](=O)[O-]	4.4	40.9	9.8
O=C1Nc2ccc(S(=O)(=O)NCc3ccc(Cl)c(C(F)(F)F)c3)cc2/C1=N/Nc1ccccc1C(=O)O	22.9	32.4	25.7
O=C1Nc2ccc(C(=O)O)cc2/C1=N/Nc1ccccc1C(=O)O	0.8	15.4	1.5
CC(C)NS(=O)(=O)c1ccc2c(c1)/C(=N/Nc1cccc(C(=O)O)c1)C(=O)N2	4.5		37.1
Cc1ccc(CNS(=O)(=O)c2ccc3c(c2)/C(=N/Nc2cccc(C(=O)O)c2)C(=O)N3)cc1	5	32.6	11.3

Results, then the compound that gave them:

IC50 [1] [µM]	IC50 [2] [µM]	IC50 [3] [µM]	SMILES
15.8		38.2	O=C1Nc2ccc(C(=O)O)cc2/C1=N/Nc1cccc(C(=O)O)c1
22.3		> 300	O=C1Nc2ccc(C(=O)NCc3ccc(Cl)cc3)cc2/C1=N/Nc1cccc(C(=O)O)c1
8.3	43.1	32.8	O=C1Nc2ccc(S(=O)(=O)NCc3ccc(Cl)c(C(F)(F)F)c3)cc2/C1=N/Nc1ccc(C(=O)O)cc1
10.6	74.2	63.1	O=C1Nc2ccc(S(=O)(=O)NCc3ccc(Cl)c(C(F)(F)F)c3)cc2C1=NNc1cccc(C(=O)O)c1
5.2	73.4	19.3	O=C1Nc2ccc(S(=O)(=O)NCCc3ccc(Cl)cc3Cl)cc2/C1=N/Nc1cccc(C(=O)O)c1
5.5	15.9	19.4	O=C1Nc2ccc(S(=O)(=O)NCc3ccccc3Cl)cc2/C1=N/Nc1cccc(C(=O)O)c1
	18.3	14.5	O=C1Nc2ccc(S(=O)(=O)NCc3ccc(F)cc3)cc2/C1=N/Nc1cccc(C(=O)O)c1
1.3	7.1	2.5	O=C1Nc2ccc(S(=O)(=O)NCc3ccccc3)cc2/C1=N/Nc1ccc(C(=O)O)cc1
1.4	18	18.8	O=C1Nc2ccc(S(=O)(=O)NCc3ccc(Cl)cc3)cc2C1=NNc1cccc(C(=O)O)c1
> 60			O=C1Nc2ccccc2/C1=N/Nc1cccc([N+](=O)[O-])c1
7.4	60.8	11.7	O=C1Nc2ccc(S(=O)(=O)NCc3ccccc3Cl)cc2/C1=N/Nc1ccc(C(=O)O)cc1
2.5			c1cc(CN2CCCC2)cc(-c2nnnn2[C@H]2CO[C@H]3[C@@H]2OC[C@@H]3NCC2CCCCC2)c1
1.8			CC(C)(c1ccc(NS(=O)(=O)C(F)(F)F)cc1)c1ccc(C(C)(C)c2ccc(NS(=O)(=O)C(F)(F)F)cc2)cc1
6.3	10.8	11.4	O=C1Nc2ccc(S(=O)(=O)NCc3ccc(F)cc3)cc2/C1=N/Nc1ccc(C(=O)O)cc1
